Assays:
[1] = target: T1, 3-hydroxy-3-methylglutaryl-coenzyme A reductase (Homo sapiens, UniProt P04035); test: Inhibition of HMG-coA Reductase enzyme in AR45 cells; format: cell-based
T1 sequence (P04035 whole entry): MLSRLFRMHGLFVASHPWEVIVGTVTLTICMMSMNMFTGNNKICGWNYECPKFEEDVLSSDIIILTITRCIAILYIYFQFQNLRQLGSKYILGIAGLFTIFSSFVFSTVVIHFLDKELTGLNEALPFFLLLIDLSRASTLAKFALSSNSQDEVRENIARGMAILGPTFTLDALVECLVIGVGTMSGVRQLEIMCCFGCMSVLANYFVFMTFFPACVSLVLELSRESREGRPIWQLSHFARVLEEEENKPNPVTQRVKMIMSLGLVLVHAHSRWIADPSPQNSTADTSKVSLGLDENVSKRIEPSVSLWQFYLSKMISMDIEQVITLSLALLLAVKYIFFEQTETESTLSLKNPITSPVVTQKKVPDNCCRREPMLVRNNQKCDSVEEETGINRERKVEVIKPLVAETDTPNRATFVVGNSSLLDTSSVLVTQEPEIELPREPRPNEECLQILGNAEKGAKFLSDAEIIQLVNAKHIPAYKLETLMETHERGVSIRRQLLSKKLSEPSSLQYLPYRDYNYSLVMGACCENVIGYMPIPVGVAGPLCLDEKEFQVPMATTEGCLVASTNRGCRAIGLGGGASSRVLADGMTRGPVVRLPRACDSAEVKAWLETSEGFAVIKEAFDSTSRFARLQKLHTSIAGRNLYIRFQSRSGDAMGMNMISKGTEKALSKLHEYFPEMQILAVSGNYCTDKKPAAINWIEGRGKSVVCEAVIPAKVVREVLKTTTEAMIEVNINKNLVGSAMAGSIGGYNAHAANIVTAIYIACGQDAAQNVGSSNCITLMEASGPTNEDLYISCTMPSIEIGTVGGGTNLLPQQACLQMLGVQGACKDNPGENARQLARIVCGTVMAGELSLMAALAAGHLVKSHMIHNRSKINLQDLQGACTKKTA
How it was run: (§1)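 Cells grown in McCoy's 5a medium with 1% delipidated FBS under 5% CO2 and treated 4 h with compound given as a BSA suspension from an ethanol stock (final BSA 0.5 mg/mL, ethanol ≤0.5%). Cells permeabilized with 30 μg/mL digitonin in CSK buffer pH 6.8, then preincubated 20 min at 37 °C. Conversion of [14C]HMG-CoA to mevalonolactone measured with [3H]mevalonolactone internal standard and TLC separation. Value is the concentration reducing activity to 50% of control.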

[2] = target: T2, Lanosterol 14-alpha demethylase (Rattus norvegicus, UniProt Q64654); test: (§2) Inhibition rat liver microsome cytochrome P450DM; format: microsomes
T2 sequence (Q64654 whole entry): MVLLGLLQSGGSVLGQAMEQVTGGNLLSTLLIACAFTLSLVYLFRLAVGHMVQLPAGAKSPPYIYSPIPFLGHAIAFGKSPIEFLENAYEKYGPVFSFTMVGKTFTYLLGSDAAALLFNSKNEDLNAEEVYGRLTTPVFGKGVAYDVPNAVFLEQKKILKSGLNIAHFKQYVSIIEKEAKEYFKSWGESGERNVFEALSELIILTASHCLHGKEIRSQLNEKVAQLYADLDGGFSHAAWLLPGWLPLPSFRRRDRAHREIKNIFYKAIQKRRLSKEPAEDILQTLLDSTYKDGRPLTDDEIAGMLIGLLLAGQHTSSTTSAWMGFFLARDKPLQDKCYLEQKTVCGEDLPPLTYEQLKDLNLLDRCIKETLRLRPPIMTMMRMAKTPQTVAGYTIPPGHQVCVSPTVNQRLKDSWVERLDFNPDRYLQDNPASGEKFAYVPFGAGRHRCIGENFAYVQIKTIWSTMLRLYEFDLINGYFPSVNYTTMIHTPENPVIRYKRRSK
How it was run: (§3)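 Buffer: phosphate pH 7.4 with glutathione, EDTA, 20% glycerol, NAD(P)H cofactors, isocitrate/isocitrate dehydrogenase, MgCl2, AY-9944, NaCN. Diene product quantified by UV-HPLC. IC50 taken from linear plots of reciprocal turnover vs inhibitor concentration.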

[3] = target: Lanosterol 14-alpha demethylase (Cricetulus griseus); test: Inhibition of cytochrome P450DM in intact CHO cells
[4] = target: T1, 3-hydroxy-3-methylglutaryl-coenzyme A reductase; test: Inhibition of HMG-coA Reductase enzyme in chinese hamster ovary cells; format: cell-based, Cricetulus griseus, CHO; how it was run: as §1
[5] = substrate: [H][C@]1([C@]([H])(C)CCCC(C)C)CC[C@@]2(C)C3=C(CC[C@]12C)[C@@]1(C)CC[C@H](O)C(C)(C)C1CC3; test: as §2; format: microsomes; how it was run: as §3

## CC(C)CCC[C@@H](C)[C@H]1CC[C@@]2(C(C)O)C3=CCC4C(C)(C)[C@@H](O)CC[C@]4(C)C3CC[C@]12C (stereo in doubt; 17b)
[1]
  IC50: > 20000 nM
[2]
  IC50: 1600 nM
[3]
  IC50: 300 nM
[4]
  IC50: 1500 nM

## CC(C)CCC[C@@H](C)[C@H]1CC[C@@]2(C(C)O)C3=CCC4C(C)(C)[C@@H](O)CC[C@]4(C)C3CC[C@]12C (stereo in doubt; 17a)
[1]; ar45
  IC50: > 20000 nM
[2]
  IC50: 330 nM
[3]
  IC50: 300 nM
[4]
  IC50: 3000 nM

## CC(=O)[C@@]12CC[C@H]([C@H](C)CCCC(C)C)[C@@]1(C)CCC1C2=CCC2C(C)(C)[C@@H](O)CC[C@]12C (stereo partly drawn)
[1]
  IC50: > 20000 nM
[2]
  IC50: 9100 nM
[3]
  IC50: 2700 nM
[4]
  IC50: 1000 nM

B1: Lanosterol 14-alpha demethylase (Rattus norvegicus) (protein)
chain: MVLLGLLQSGGSVLGQAMEQVTGGNLLSTLLIACAFTLSLVYLFRLAVGHMVQLPAGAKSPPYIYSPIPFLGHAIAFGKSPIEFLENAYEKYGPVFSFTMVGKTFTYLLGSDAAALLFNSKNEDLNAEEVYGRLTTPVFGKGVAYDVPNAVFLEQKKILKSGLNIAHFKQYVSIIEKEAKEYFKSWGESGERNVFEALSELIILTASHCLHGKEIRSQLNEKVAQLYADLDGGFSHAAWLLPGWLPLPSFRRRDRAHREIKNIFYKAIQKRRLSKEPAEDILQTLLDSTYKDGRPLTDDEIAGMLIGLLLAGQHTSSTTSAWMGFFLARDKPLQDKCYLEQKTVCGEDLPPLTYEQLKDLNLLDRCIKETLRLRPPIMTMMRMAKTPQTVAGYTIPPGHQVCVSPTVNQRLKDSWVERLDFNPDRYLQDNPASGEKFAYVPFGAGRHRCIGENFAYVQIKTIWSTMLRLYEFDLINGYFPSVNYTTMIHTPENPVIRYKRRSK
[5]
  Km: 33 µM

Reference: ChEMBL document CHEMBL1126590, “32-Methyl-32-oxylanosterols: dual-action inhibitors of cholesterol biosynthesis” (J Med Chem, 1993)
